Test results: ChEMBL document CHEMBL5236552, “Discovery of Soticlestat, a Potent and Selective Inhibitor for Cholesterol 24-Hydroxylase (CH24H)” (J Med Chem, 2021)

Assays:
[1] = target: Cholesterol 24-hydroxylase (Homo sapiens, UniProt Q9Y6A2); assay: Inhibition of full length N-terminal his6-tagged human CH24H (28 to 494 residues) expressed in Escherichia coli DH5alpha using [14C] cholesterol as substrate preincubated for 15 mins followed by substrate addition and measured after 5 min in presence of beta-NADPH
Chain of Cholesterol 24-hydroxylase (Q9Y6A2 whole entry, the tested form may be a part): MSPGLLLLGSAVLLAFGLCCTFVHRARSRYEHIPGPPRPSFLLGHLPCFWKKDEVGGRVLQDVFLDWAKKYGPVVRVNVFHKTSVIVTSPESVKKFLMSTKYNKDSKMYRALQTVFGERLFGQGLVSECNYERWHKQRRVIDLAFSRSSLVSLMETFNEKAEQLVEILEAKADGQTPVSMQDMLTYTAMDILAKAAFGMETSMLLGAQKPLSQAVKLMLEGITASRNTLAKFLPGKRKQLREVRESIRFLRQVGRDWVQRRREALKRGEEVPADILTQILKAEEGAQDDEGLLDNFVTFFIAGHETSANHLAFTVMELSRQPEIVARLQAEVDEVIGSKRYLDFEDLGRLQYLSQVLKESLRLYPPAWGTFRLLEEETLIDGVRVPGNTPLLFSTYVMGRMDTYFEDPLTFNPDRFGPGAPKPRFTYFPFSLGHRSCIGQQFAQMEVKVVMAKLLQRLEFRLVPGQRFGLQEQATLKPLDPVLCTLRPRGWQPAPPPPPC

[2] = target: CYP3A4 (Homo sapiens, UniProt P08684); assay: Inhibition of CYP3A4 (unknown origin) at 10 uM using testosterone as substrate incubated for 60 mins by LC-MS/MS analysis relative to control; type: ADME; conditions: probe testosterone
Chain of CYP3A4 (P08684 whole entry): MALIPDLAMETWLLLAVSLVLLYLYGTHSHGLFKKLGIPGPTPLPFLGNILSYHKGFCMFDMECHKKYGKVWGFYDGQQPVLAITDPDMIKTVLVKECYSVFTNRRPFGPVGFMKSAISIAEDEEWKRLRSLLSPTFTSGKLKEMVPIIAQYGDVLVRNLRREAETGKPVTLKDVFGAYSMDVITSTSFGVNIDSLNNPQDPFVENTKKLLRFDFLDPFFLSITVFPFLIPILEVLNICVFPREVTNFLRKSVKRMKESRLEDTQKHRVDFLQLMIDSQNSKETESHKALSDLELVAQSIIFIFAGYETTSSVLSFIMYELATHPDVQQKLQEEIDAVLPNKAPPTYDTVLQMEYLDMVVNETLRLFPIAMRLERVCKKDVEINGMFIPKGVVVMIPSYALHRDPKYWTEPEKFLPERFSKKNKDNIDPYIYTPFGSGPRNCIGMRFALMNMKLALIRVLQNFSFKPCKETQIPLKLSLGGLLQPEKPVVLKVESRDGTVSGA
In short: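 CYP3A4-expressing microsomes in 50 mmol/L phosphate buffer (pH 7.4) with an NADPH-generating system (MgCl2, β-NADP+, glucose-6-phosphate, G6P dehydrogenase). Testosterone was the substrate and test compound was 10 µmol/L, with final solvent at 0.5%. Incubated 60 min, stopped with acetonitrile, and 6β-hydroxytestosterone read by LC/MS/MS. Run in triplicate; reported as % activity remaining versus an inhibitor-free control.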

[3] = Metabolic stability in human liver microsome assessed as clearance at 1 uM incubated for 15 to 30 mins in presence of NADPH by LC-MS/MS analysis; type: ADME; conditions: liver microsomes, time 15-30 min, read-out: CLH
In short: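 Human liver microsomes (0.2 mg protein/mL) were mixed with compound (1 µM) in phosphate buffer (pH 7.4) and started with an NADPH-generating system. Incubated at 37 °C for 15 and 30 min, with zero-time samples as controls, then stopped with acetonitrile. Remaining compound in the supernatant was measured by LC/MS/MS.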

[4] = Inhibition of testosterone synthesis in human NCI-H295R cells by Enzyme immunoassay; type: functional, cell-based
In short: (§1)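 H295R adrenocortical cells grown in DMEM/F12 with 2.5% Nu-serum and 1% ITS-plus, seeded at 5×10^4 per well for three nights, then primed two nights with 20 µM forskolin. Cells washed, then exposed overnight to compound in DMEM/F12 with 1% ITS-plus and 20 µM forskolin. Cortisol, testosterone, aldosterone and corticosterone in the supernatant measured by competitive EIA against a calibration curve; triplicate, mean ± SEM.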

[5] = Inhibition of corticosterone synthesis in human NCI-H295R cells by Enzyme immunoassay; type: functional, cell-based; in short: as §1
[6] = Inhibition of cortisol synthesis in human NCI-H295R cells by Enzyme immunoassay; type: functional, cell-based; in short: as §1
[7] = Inhibition of aldosterone synthesis in human NCI-H295R cells by Enzyme immunoassay; type: functional, cell-based; in short: as §1
[8] = Inhibition of testosterone synthesis in human NCI-H295R cells at 10 uM by Enzyme immunoassay relative to control; type: functional; in short: as §1
[9] = target: T1, Cytochrome P450 2C8 (Homo sapiens, UniProt P10632); assay: Inhibition of CYP2C8 (unknown origin) using amodiaquine as substrate incubated for 10 to 20 mins in presence of NADPH-generating system by LC-MS/MS analysis; type: ADME
T1 sequence (P10632 whole entry): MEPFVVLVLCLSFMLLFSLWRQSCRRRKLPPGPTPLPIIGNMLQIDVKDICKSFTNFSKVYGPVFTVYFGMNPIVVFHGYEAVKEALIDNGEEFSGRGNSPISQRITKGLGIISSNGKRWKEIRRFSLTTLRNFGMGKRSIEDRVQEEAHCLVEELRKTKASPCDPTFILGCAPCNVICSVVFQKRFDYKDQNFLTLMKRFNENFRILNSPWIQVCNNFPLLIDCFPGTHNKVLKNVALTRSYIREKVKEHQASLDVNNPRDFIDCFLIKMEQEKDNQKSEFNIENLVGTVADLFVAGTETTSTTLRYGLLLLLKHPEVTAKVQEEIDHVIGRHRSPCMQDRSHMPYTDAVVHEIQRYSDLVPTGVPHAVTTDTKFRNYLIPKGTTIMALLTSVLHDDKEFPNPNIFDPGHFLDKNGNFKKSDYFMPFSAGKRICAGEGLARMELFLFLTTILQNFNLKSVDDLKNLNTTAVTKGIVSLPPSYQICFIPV
In short: (§2)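 Recombinant CYP-expressing microsomes (CYP1A2, 2C8, 2C9, 2C19, 2D6, 3A4) in 50 mM phosphate buffer pH 7.4 with NADPH-generating system. Substrates: phenacetin, amodiaquine, tolbutamide, (S)-mephenytoin, bufuralol, testosterone, respectively. Test compounds at 1–100 µM final, 0.5% final solvent. Incubated 10–20 min at 37 °C in duplicate, stopped with acetonitrile. Metabolite peaks read by LC/MS/MS; activity given as % remaining versus no-inhibitor control.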

[10] = target: Cytochrome P450 2C9 (Homo sapiens, UniProt P11712); assay: Inhibition of CYP2C9 (unknown origin) using tolbutamide as substrate incubated for 10 to 20 mins in presence of NADPH-generating system by LC-MS/MS analysis; type: ADME; in short: as §2
Chain of Cytochrome P450 2C9 (P11712 whole entry): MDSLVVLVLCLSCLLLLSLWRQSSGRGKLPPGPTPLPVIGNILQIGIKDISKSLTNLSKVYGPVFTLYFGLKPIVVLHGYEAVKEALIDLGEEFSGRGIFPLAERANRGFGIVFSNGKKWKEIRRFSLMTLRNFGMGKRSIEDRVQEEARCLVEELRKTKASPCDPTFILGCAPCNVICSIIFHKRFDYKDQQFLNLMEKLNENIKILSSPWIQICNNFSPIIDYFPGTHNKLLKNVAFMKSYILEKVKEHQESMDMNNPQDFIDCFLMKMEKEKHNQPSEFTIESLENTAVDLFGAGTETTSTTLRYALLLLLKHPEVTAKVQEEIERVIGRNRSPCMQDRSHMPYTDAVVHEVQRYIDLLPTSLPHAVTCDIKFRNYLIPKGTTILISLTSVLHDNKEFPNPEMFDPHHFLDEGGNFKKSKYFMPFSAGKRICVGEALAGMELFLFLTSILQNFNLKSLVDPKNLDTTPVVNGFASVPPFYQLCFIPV

[11] = target: T2, Cytochrome P450 1A2 (Homo sapiens, UniProt P05177); assay: Inhibition of CYP1A2 (unknown origin) using phenacetin as substrate incubated for 10 to 20 mins in presence of NADPH-generating system by LC-MS/MS analysis; type: ADME; in short: as §2
T2 sequence (P05177 whole entry): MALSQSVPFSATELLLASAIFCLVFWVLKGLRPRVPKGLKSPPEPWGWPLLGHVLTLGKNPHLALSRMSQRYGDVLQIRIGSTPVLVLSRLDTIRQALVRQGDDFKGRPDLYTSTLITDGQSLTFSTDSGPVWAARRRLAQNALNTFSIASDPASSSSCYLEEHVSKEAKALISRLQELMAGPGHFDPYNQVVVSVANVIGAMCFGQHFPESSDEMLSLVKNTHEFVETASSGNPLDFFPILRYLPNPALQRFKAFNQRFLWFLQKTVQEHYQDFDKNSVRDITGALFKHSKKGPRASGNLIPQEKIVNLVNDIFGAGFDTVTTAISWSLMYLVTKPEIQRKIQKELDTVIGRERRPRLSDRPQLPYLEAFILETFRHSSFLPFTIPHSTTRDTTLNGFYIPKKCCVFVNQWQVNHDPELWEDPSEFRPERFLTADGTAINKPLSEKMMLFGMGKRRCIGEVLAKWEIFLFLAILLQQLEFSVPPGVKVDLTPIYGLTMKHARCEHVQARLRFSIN

[12] = Drug concentration in po dosed C57BL/6N mouse brain measured upto 24 hrs by LC-MS analysis; type: ADME, organism-based; conditions: in vivo, dose 1-10 mg/kg
In short: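 Female C57BL/6N mice, 7–8 weeks, 3 per group; single oral gavage at 1, 3 and 10 mg/kg in 0.5% aqueous methylcellulose (10 mL/kg). Brains taken at 0.5–24 h (from 0.25 h at 10 mg/kg) and homogenized in about 4-fold saline. Homogenate mixed with acetonitrile plus internal standard, centrifuged, and quantified by LC-MS/MS in MRM mode (m/z 374.20→183.10).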

[13] = tested on: Mus musculus; assay: In vivo inhibition of […] CH24H in po dosed C57BL/6N mouse brain assessed as reduction in 24HC level measured upto 24 hrs; type: functional, organism-based; conditions: dose 1-10 mg/kg
In short: (§3)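 Female C57BL/6N mice, 7–8 weeks, 3 per group; single oral gavage in 0.5% aqueous methylcellulose (10 mL/kg) at 1, 3 or 10 mg/kg. Brains collected up to 24 h after dosing and homogenized in about 4-fold saline. 24HC extracted with acetonitrile/methanol/formic acid, quantified by UPLC on a C18 column at 40 °C, and expressed as % of control; mean + SD.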

[14] = tested on: Mus musculus; assay: In vivo inhibition of […] CH24H in C57BL/6N mouse brain assessed as reduction in 24HC level at 10 mg/kg, po measured after 24 hrs relative to control; type: functional; in short: as §3
[15] = tested on: Mus musculus; assay: In vivo inhibition of […] CH24H in C57BL/6N mouse brain assessed as reduction in 24HC level at 3 mg/kg, po measured after 24 hrs relative to control; type: functional; in short: as §3
[16] = Inhibition of corticosterone synthesis in human NCI-H295R cells at 10 uM by Enzyme immunoassay relative to control; type: functional; in short: as §1
[17] = Inhibition of cortisol synthesis in human NCI-H295R cells at 10 uM by Enzyme immunoassay relative to control; type: functional; in short: as §1
[18] = Inhibition of aldosterone synthesis in human NCI-H295R cells at 10 uM by Enzyme immunoassay relative to control; type: functional; in short: as §1
[19] = target: Cytochrome P450 2D6 (Homo sapiens, UniProt P10635); assay: Inhibition of CYP2D6 (unknown origin) using bufuralol as substrate incubated for 10 to 20 mins in presence of NADPH-generating system by LC-MS/MS analysis
Chain of Cytochrome P450 2D6 (P10635 whole entry): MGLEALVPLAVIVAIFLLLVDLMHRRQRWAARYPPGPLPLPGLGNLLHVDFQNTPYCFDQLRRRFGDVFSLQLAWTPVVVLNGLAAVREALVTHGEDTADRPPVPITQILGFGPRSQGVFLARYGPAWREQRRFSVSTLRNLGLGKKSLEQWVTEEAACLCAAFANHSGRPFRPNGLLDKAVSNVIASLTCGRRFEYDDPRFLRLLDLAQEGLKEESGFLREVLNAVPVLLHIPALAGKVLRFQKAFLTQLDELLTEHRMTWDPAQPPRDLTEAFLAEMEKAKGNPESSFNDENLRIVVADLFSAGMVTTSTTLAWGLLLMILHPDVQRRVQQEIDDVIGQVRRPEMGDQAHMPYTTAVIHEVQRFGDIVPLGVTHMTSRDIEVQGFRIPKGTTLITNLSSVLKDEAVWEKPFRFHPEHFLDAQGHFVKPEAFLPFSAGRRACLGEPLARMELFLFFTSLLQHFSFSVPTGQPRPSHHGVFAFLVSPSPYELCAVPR

[20] = target: Cytochrome P450 2C19 (Homo sapiens, UniProt P33261); assay: Inhibition of CYP2C19 (unknown origin) using (S)-mephenytoin as substrate incubated for 10 to 20 mins in presence of NADPH-generating system by LC-MS/MS analysis
Chain of Cytochrome P450 2C19 (P33261 whole entry): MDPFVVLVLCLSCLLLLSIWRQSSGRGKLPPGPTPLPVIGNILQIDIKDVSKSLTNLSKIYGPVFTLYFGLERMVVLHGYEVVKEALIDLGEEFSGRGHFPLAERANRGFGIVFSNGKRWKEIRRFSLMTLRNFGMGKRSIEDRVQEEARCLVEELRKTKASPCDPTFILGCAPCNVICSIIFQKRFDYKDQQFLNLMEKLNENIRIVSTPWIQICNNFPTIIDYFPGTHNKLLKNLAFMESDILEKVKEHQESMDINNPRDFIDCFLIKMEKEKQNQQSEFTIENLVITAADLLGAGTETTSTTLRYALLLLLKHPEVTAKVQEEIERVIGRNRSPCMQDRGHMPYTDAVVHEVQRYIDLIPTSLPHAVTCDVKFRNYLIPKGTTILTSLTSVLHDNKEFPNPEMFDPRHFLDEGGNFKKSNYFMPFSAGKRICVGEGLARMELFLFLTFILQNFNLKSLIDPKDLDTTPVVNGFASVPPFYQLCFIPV

Row | IC50 [1] | inhibition at 1 h, 10 µM [2] | Compound | other results
1 | 2.4 nM | 75% | O=C(c1cc(Cl)ccc1-c1ccncc1)N1CCC(O)(Cc2ccccc2)CC1 | –
2 | 19 nM | 13% | O=C(c1cccnc1-c1ccncn1)N1CCC(O)(Cc2ccccc2)CC1 | microsomal CLint at 1 µM [3]: 17 µL/min/mg
3 | > 10000 nM | – | Cc1ccc(-c2ccncc2)c(C(=O)N2CCN(C(=O)c3ccccc3)CC2)c1 | –
4 | 21 nM | 18% | O=C(c1ccccc1-c1ccncc1)N1CCC(O)(Cc2ccccn2)CC1 | microsomal CLint at 1 µM [3]: 22 µL/min/mg
5 | 2.7 nM | 67% | Cc1ccc(-c2ccncc2)c(C(=O)N2CCC(O)(Cc3ccccc3)CC2)c1 | –
6 | – | – | CC(=O)N1CCN(c2ccc(OCC3COC(Cn4ccnc4)(c4ccc(Cl)cc4Cl)O3)cc2)CC1 (stereo not given) [KETOCONAZOLE] | IC50 [4]: 340 nM; IC50 [5]: 2500 nM; IC50 [6]: 440 nM; IC50 [7]: 1400 nM
7 | 16 nM | – | Cc1ccc(-c2ccncc2)c(C(=O)N2CCC(Cc3ccccc3)C(O)C2)c1 (racemic) | –
8 | 36 nM | 8.8% | O=C(c1ccccc1-c1ccncn1)N1CCC(O)(Cc2ccccn2)CC1 | microsomal CLint at 1 µM [3]: 9 µL/min/mg
9 | 4.7 nM | 67% | COc1ccc(-c2ccncc2)c(C(=O)N2CCC(O)(Cc3ccccc3)CC2)c1 | –
10 | 7.8 nM | 71% | Cc1cccc(-c2ccncc2)c1C(=O)N1CCC(O)(Cc2ccccc2)CC1 | –
11 | 60 nM | – | Cc1ccccc1C1=NN(C(=O)c2ccncc2)C(C)(C)C1 | –
12 | 350 nM | – | O=C(c1ccncc1)N1N=C(c2ccccc2)CC1(O)C(F)(F)F (stereo not given) | –
13 | 89 nM | – | Cc1ccc(-c2ccncc2)c(C(=O)N2CCN(Cc3ccccc3)C(=O)C2)c1 | –
14 | 110 nM | – | Cc1ccc(-c2ccncc2)c(C(=O)N2CCC(Cc3ccccc3)CC2)c1 | –
15 | 4.4 nM | 65% | Cc1ccc(C(=O)N2CCC(O)(Cc3ccccc3)CC2)c(-c2ccncc2)c1 | –
16 | 1200 nM | – | Cc1ccc(-c2ccncc2)c(C(=O)N2CCC(O)(c3ccccc3)CC2)c1 | –
17 | 7.9 nM | 45% | O=C(c1ccccc1-c1ccncc1)N1CCC(O)(Cc2ccccc2)CC1 | microsomal CLint at 1 µM [3]: 120 µL/min/mg
18 | 4.3 nM | 17% | O=C(c1ccccc1-c1ccncn1)N1CCC(O)(Cc2ccccc2)CC1 | microsomal CLint at 1 µM [3]: 70 µL/min/mg
19 | 17 nM | 77% | Cc1ccc(-c2ccncc2F)c(C(=O)N2CCC(O)(Cc3ccccc3)CC2)c1 | –
20 | 93 nM | – | Cc1ccc(-c2ccncc2)c(C(=O)N2CCN(Cc3ccccc3)CC2)c1 | –
21 | > 10000 nM | 60% | Cc1ccc(-c2ccnc(C)c2)c(C(=O)N2CCC(O)(Cc3ccccc3)CC2)c1 | –
22 | 1900 nM | – | COC(=O)c1cc(C)ccc1-c1ccncc1 | –
23 | 7700 nM | – | Cc1ccc(-c2ccncc2)c(C(=O)N2CCC(O)CC2)c1 | –
24 | 130 nM | 77% | Cc1cccc(C(=O)N2CCC(O)(Cc3ccccc3)CC2)c1-c1ccncc1 | –
25 | 4.9 nM | 91% | Cc1ccc(-c2ccncc2C)c(C(=O)N2CCC(O)(Cc3ccccc3)CC2)c1 | –
26 | 74 nM | – | COC1(Cc2ccccc2)CCN(C(=O)c2cc(C)ccc2-c2ccncc2)CC1 | –
27 | 6.1 nM | 55% | O=C(c1cc(F)ccc1-c1ccncc1)N1CCC(O)(Cc2ccccc2)CC1 | –
28 | 100 nM | 5.3% | O=C(c1cccnc1-c1ccncc1)N1CCC(O)(Cc2ccccn2)CC1 | –
29 | 540 nM | – | CCC1(O)CCN(C(=O)c2cc(C)ccc2-c2ccncc2)CC1 | –

Row | Compound | IC50 [1] | inhibition at 1 h, 10 µM [2] | other results
30 | C[C@@H](c1ncncc1F)[C@](O)(Cn1cncn1)c1ccc(F)cc1F [VORICONAZOLE] | > 10000 nM | – | –
31 | O=C(c1cccnc1-c1ccncc1)N1CCC(O)(Cc2ccccc2)CC1 [SOTICLESTAT] | 7.4 nM | 28% | inhibition at 10 µM [8]: -0.4%; microsomal CLint at 1 µM [3]: 22 µL/min/mg; IC50 [9]: 62000 nM; IC50 [10]: 19000 nM; IC50 [11]: > 100000 nM; Drug uptake [12]: Dose-Dependent Effect; inhibition [13]: Dose-Dependent Effect; inhibition in vivo at 10 mg/kg [14]: 33%; inhibition in vivo at 3 mg/kg [15]: 25%; inhibition at 10 µM [16]: -6%; inhibition at 10 µM [17]: 0.2%; inhibition at 10 µM [18]: -3.8%; IC50 [19]: > 100000 nM; IC50 [20]: 14000 nM
